The source made the active and inactive calls. The rule behind the calls is not given here.
Tests used:
[1] = biological target: Transcription factor p65 (Mus musculus) (UniProt Q04207); experiment: Inhibition of LPS-induced NF-kappaB p65 binding to DNA in mouse RAW264.7 cells at 10 to 40 uM after 1.5 hrs by spectrophotometry; assay type: cell-based
RAW264.7 [2] = experiment: Antiinflammatory activity in mouse RAW264.7 cells assessed as inhibition LPS-induced TNF-alpha mRNA expression at 10 uM after 4 hrs by RT-PCR analysis relative to control; assay type: functional
Method in brief: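 RAW 264.7 cells stimulated with LPS (1 μg/mL) with or without compound for 4 h. Total RNA was isolated and cytokine mRNA was analysed by RT-PCR: 94 °C 4 min, then 25−30 cycles of 94/55/72 °C for 30 s each, then 72 °C 5 min. Products were run on 2% agarose and stained with SYBR-Safe. Triplicate, representative of three experiments.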

RAW264.7 [3] = experiment: Antiinflammatory activity in mouse RAW264.7 cells assessed as inhibition of LPS-induced COX2 protein expression at 10 uM after 16 hrs by Western blotting analysis relative to control; assay type: functional
Method in brief: (§1)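 RAW 264.7 cells given LPS (1 μg/mL) with or without compound for 16 h. Cell lysates were Western blotted for iNOS and COX-2 (6−15% SDS-PAGE, PVDF, ECL detection). Performed in triplicate.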

RAW264.7 [4] = experiment: Antiinflammatory activity in mouse RAW264.7 cells assessed as inhibition of LPS-induced iNOS protein expression at 10 uM after 16 hrs by Western blotting analysis relative to control; assay type: functional; method in brief: as §1
[5] = biological target: T1, Nuclear factor NF-kappa-B p105 subunit (Mus musculus) (UniProt P25799); experiment: Inhibition of LPS-induced NFkappaB P50 protein nuclear translocation in mouse RAW264.7 cells at 40 uM after 30 mins by Western blotting analysis relative to control; assay type: cell-based
T1 sequence (whole entry): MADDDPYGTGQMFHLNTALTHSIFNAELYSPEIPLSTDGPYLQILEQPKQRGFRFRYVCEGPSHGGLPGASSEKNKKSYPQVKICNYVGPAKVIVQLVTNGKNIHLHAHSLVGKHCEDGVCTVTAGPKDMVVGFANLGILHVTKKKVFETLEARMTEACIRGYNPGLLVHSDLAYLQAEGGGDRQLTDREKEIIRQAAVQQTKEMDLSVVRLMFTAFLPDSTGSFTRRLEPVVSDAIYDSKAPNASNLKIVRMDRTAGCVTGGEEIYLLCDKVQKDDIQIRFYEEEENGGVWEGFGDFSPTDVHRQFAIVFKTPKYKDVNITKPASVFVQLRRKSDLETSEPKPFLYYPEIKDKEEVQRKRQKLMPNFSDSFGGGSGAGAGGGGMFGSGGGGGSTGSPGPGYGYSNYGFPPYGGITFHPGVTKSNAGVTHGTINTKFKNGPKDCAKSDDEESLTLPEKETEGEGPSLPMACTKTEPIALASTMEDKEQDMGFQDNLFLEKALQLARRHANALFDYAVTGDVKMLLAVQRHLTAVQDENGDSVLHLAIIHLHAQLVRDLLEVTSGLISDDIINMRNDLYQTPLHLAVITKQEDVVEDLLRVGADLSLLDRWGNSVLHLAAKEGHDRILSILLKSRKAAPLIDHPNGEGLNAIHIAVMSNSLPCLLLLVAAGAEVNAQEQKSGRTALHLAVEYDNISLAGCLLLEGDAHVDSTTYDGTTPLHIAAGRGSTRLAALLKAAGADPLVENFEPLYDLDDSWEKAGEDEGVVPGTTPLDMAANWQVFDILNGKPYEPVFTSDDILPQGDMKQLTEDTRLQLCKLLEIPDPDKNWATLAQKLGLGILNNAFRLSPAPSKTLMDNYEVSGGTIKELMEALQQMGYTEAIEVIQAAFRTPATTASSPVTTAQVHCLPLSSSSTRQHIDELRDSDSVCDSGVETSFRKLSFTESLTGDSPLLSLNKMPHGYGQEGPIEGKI
Method in brief: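 Macrophages were exposed to compound for 30 min before LPS stimulation, with proteins extracted 30 min later. Nuclear extracts were prepared in Tris/KCl/NP-40 lysis buffer, then 420 mM NaCl buffer, and the cytosolic fraction was kept for IκB-α. Western blot on PVDF with ECL detection. Tests in triplicate; representative of three separate experiments.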

[6] = biological target: MAP kinase p38 (Mus musculus) (UniProt P47811+O08911+Q9WUI1+Q9Z1B7); experiment: Inhibition LPS-induced p38 kinase phosphorylation in mouse RAW264.7 cells at 10 to 40 uM administered 30 mins prior to LPS challenge measured after 30 mins by Western blotting analysis; assay type: cell-based
Method in brief: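 RAW 264.7 cells pretreated with compound for 30 min, then stimulated with LPS for an additional 30 min. Lysates resolved by 6−15% SDS-PAGE and blotted to PVDF. Primary antibodies were applied overnight at 4 °C and secondary antibodies for 2 h at room temperature. Detection by ECL. Tests in triplicate; blots representative of three separate experiments.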

[7] = Cytotoxicity against mouse RAW264.7 cells assessed as cell viability at 40 uM after 4 hrs by MTT assay relative to control; assay type: cell-based; conditions: read-out: Activity
Method in brief: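 RAW 264.7 cells plated at 3 × 10^5 cells/mL in phenol red-free 10% FBS–DMEM, incubated 24 h, then treated with compound plus 1 μg/mL LPS for 20 h. After the Griess step, MTT was added (final 500 μg/mL) for 4 h at 37 °C. Formazan dissolved in DMSO, A570 read; survival taken relative to control; triplicate.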

RAW264.7 [8] = experiment: Antiinflammatory activity in mouse RAW264.7 cells assessed as inhibition of LPS-induced COX2 protein expression at 20 uM after 16 hrs by Western blotting analysis relative to control; assay type: functional; method in brief: as §1
RAW264.7 [9] = experiment: Antiinflammatory activity in mouse RAW264.7 cells assessed as inhibition of LPS-induced PGE2 production administered 1 hr prior to LPS challenge measured after 20 hrs by EIA relative to control; assay type: functional, cell-based
Method in brief: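 RAW 264.7 cells plated at 3 × 10^5 cells/mL, pretreated with compound for 1 h, then stimulated with 1 μg/mL LPS for 20 h. PGE2 in the supernatant was measured by immunoassay kit. Mean ± SD of triplicates.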

[10] = biological target: Transcription factor p65 (Mus musculus) (UniProt Q04207); experiment: Inhibition of LPS-induced NF-kappaB p65 binding to DNA in mouse RAW264.7 cells at 10 to 40 uM after 1.5 hrs by spectrophotometry in presence of wild type oligonucleotide; assay type: cell-based
RAW264.7 [11] = experiment: Antiinflammatory activity in mouse RAW264.7 cells assessed as inhibition of LPS-induced iNOS protein expression at 40 uM after 16 hrs by Western blotting analysis relative to control; assay type: functional; method in brief: as §1
Mus musculus = experiment: Antiinflammatory activity in ICR mouse ear edema model assessed as inhibition of TPA-induced ear edema at 10 mg/kg, po administered 30 mins prior to TPA challenge measured after 4 hrs relative to vehicle-treated control; assay type: functional
Method in brief: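 ICR mice (male, 18−20 g, 5 weeks old) dosed orally 30 min before TPA (1.0 μg in 20 μL acetone) was applied to inner and outer surfaces of the right ear. Killed by cervical dislocation after 4 h. Edema taken as the weight of a 5 mm punch biopsy of the right ear over the left. Ear homogenates were Western blotted for iNOS, COX-2 and IL-1β.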

Chain of Transcription factor p65 (Mus musculus) (Q04207 whole entry): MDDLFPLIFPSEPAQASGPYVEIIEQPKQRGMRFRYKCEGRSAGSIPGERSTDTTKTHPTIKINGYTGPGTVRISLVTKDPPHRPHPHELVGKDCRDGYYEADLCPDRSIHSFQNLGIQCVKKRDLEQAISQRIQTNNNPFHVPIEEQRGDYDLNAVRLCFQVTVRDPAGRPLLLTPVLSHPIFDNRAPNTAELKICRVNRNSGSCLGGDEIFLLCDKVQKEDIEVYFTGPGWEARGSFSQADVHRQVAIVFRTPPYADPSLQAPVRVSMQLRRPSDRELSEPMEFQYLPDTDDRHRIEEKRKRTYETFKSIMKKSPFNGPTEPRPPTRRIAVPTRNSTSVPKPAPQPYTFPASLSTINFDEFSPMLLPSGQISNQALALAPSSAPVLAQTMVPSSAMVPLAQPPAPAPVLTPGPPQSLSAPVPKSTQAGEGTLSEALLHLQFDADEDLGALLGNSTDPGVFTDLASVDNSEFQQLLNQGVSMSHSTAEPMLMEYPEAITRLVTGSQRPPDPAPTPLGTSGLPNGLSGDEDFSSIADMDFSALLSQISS

C=C1C(=O)O[C@@H]2[C@@H]3[C@@]4(C=C[C@@]3(C)[C@]3(C4)C(=O)O[C@@H]4[C@H]5C(C)=CC[C@H]5[C@](C)(O)C[C@H](OC(C)=O)[C@H]43)[C@](C)(O)CC[C@@H]12
inhibition [1]: Active
fold change (FC) (RAW264.7 [2]): 0.66
inhibition (RAW264.7 [2]): Active
fold change (FC) (RAW264.7 [3]): 0.52
fold change (FC) (RAW264.7 [4]): 0.61
fold change (FC) [5]: 0.16
inhibition [6]: inactive
viability at 4 h, 40 µM [7]: 83%
fold change (FC) (RAW264.7 [8]): 0.2
IC50 (RAW264.7 [9]): 14.3 µM
inhibition (RAW264.7 [9]): Dose-dependent effect
inhibition [10]: inactive
fold change (FC) (RAW264.7 [11]): 0.13
inhibition in vivo at 10 mg/kg (Mus musculus): 43%

Source: ChEMBL document CHEMBL3259611, “Suppression of inflammatory responses by handelin, a guaianolide dimer from Chrysanthemum boreale, via downregulation of NF-κB signaling and pro-inflammatory cytokine production” (J Nat Prod, 2014)
